In one test the target is T1, 5-hydroxytryptamine receptor 1A (Rattus norvegicus, UniProt P19327).
T1 sequence (P19327 whole entry): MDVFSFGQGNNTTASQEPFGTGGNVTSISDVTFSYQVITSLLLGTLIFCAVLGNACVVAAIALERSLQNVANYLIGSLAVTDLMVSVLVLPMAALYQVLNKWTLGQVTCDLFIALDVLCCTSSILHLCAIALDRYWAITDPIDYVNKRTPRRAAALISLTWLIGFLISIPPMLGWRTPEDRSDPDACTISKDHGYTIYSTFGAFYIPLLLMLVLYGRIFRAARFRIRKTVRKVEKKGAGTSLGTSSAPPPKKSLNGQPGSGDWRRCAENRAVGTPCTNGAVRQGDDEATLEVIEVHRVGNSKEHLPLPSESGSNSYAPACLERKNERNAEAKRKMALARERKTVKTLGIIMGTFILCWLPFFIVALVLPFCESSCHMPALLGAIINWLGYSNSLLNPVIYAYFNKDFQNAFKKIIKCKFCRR
Description: Displacement of [3H]-8-OH-DPAT from 5-HT1A receptor in rat hippocampal membranes after 30 mins by liquid scintillation counting. In kind it is cell membranes, Hippocampus, Membrane. The essentials: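 Crude rat hippocampal membranes in Tris-HCl 50 mM, pH 7.7, with pargyline and 4 mM CaCl2. […] Stopped by GF/B filtration, then scintillation counting. Ki from IC50 via Cheng–Prusoff; ≥3 experiments in triplicate.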
A general note: Displacement assays read how much labelled ligand stays bound in the presence of the test substance.
The Ki is the equilibrium dissociation constant of an inhibitor or competing ligand from its target. A low value points to a stronger hold on the target. For `COc1cccc(OC)c1OCCNC[C@H]1COc2cccc(Cl)c2O1.Cl`, affinity was put at a Ki of 1.7 nM.
Still for that read-out and setting: in the case of `COc1cccc(OC)c1OCCNC[C@H]1COc2c(OC)cccc2O1.Cl` it was 28.8 nM.
On the same count and under the same terms, then `COc1cccc(OC)c1OCCNC[C@H]1COc2cccc(F)c2O1.Cl`, with 1.41 nM; and `COc1cccc(OC)c1OCCNC[C@H]1COc2cccc(OC)c2O1.Cl`, with 0.851 nM.
Regarding `COc1cccc(OC)c1OCCNC[C@H]1COc2cccc(O)c2O1.Cl`, the Ki was 1 nM.

In a further test the target is T2, Alpha-1A adrenergic receptor (Homo sapiens, UniProt P35348).
T2 sequence (P35348 whole entry): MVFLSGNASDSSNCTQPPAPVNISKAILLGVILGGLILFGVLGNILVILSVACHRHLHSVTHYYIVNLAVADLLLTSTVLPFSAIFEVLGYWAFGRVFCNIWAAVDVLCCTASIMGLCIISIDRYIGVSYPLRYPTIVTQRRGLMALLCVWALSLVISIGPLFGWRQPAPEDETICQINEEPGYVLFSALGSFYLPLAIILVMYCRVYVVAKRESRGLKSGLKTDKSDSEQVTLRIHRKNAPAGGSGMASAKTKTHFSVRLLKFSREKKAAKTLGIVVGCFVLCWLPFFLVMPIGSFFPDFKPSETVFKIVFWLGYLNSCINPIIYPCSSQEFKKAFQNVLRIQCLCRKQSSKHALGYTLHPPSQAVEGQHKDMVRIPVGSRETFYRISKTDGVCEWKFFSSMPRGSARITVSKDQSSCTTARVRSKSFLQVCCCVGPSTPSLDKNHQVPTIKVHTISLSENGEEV
Description: Displacement of [3H]prazosin from human cloned alpha1A adrenoceptor expressed in CHO cell membranes after 30 mins by liquid scintillation counter. The essentials:
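Membranes incubated 30 min at 25 °C with 0.5 nM [3H]-prazosin ± compound (0.3–1000 nM) in 50 mM buffer, pH 7.7, containing pargyline and 0.1% ascorbic acid. Unlabelled prazosin defined nonspecific binding. GF/B filtration, scintillation counting.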
`COc1cccc(OC)c1OCCNC[C@H]1COc2cccc(Cl)c2O1.Cl` showed an inhibitory constant (Ki) of 0.891 nM.
Compound `COc1cccc(OC)c1OCCNC[C@H]1COc2c(OC)cccc2O1.Cl` had a Ki of 24 nM.
In turn, `COc1cccc(OC)c1OCCNC[C@H]1COc2cccc(F)c2O1.Cl` showed a Ki of 0.646 nM.
Compound `COc1cccc(OC)c1OCCNC[C@H]1COc2cccc(OC)c2O1.Cl` showed a Ki of 0.912 nM.
`COc1cccc(OC)c1OCCNC[C@H]1COc2cccc(O)c2O1.Cl` gave an inhibition constant Ki of 2.19 nM.

The target in another test is T3, Alpha-1A adrenergic receptor (Cavia porcellus) (UniProt Q9WU25).
T3 sequence (whole entry): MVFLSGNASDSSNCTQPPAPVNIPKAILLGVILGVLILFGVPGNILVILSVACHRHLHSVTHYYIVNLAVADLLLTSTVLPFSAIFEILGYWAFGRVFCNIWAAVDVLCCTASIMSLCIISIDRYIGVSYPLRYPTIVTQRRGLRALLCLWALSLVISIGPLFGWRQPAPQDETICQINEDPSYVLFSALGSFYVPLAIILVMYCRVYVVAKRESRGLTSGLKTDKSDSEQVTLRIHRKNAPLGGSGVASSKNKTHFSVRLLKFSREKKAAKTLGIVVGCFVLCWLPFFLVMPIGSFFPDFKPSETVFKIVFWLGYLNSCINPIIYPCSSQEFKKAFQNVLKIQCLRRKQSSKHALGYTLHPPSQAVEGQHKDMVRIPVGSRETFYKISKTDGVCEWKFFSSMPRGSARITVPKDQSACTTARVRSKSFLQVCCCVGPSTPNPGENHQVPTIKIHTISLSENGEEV
Description: Inverse agonist activity at alpha1A adrenoceptor in guinea pig thoracic aorta assessed as inhibition of ca2+-induced IRT at 10 nM after 30 mins. In kind it is functional, tissue-based. The essentials:
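Tissue in Krebs equilibrated 1 h at 1 g, then given a single (−)-noradrenaline dose. Washed 1 h in Ca2+-free Krebs with 0.1 mM EDTA, with agonist reapplied until no contraction (internal Ca2+ stores depleted). Antagonist 10 nM for 30 min, then Ca2+ 1.8 mM added. Result is % decrease versus IRT without any agent; mean ± SE, 4–7 experiments.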
The term inhibition denotes the relative decrease from the control value, in per cent. For `COc1cccc(OC)c1OCCNC[C@H]1COc2cccc(Cl)c2O1.Cl`, the inhibition came out at 80%.
The same measure, in the same setting: in the case of `COc1cccc(OC)c1OCCNC[C@H]1COc2c(OC)cccc2O1.Cl` it was 79%; in that of `COc1cccc(OC)c1OCCNC[C@H]1COc2cccc(F)c2O1.Cl`, 100%; in that of `COc1cccc(OC)c1OCCNC[C@H]1COc2cccc(OC)c2O1.Cl`, 60%.
The same measure, in the same setting: in the case of `COc1cccc(OC)c1OCCNC[C@H]1COc2cccc(O)c2O1.Cl` it was 100%.

The values are drawn from ChEMBL document CHEMBL2150980 (Eur J Med Chem, 2012).
